Source: ChEMBL document CHEMBL4680332, “Lead optimization of 2-hydroxymethyl imidazoles as non-hydroxamate LpxC inhibitors: Discovery of TP0586532” (Bioorg Med Chem, 2021)
Converted amounts (≈) assume the structure as drawn.

Legend:
[1] = system: Escherichia coli; assay: Antibacterial activity against Escherichia coli ATCC 25922 by CLSI based broth microdilution method; format: functional
Procedure, shortened: (§1)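 Broth microdilution MIC per CLSI method; E. coli ATCC 25922 and K. pneumoniae ATCC 13883.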

[2] = system: Klebsiella pneumoniae; assay: Antibacterial activity against Klebsiella pneumonia ATCC 13883 by CLSI based broth microdilution method; format: functional; procedure, shortened: as §1
[3] = Inhibition of Escherichia coli LpxC using DP-3-0-(R-3-hydroxymyristoy1)-N-acetylglucosamine as substrate incubated for 120 mins by fluorescamine assay
[4] = Protein binding in human serum at 1 ug/ml incubated for 4 hrs by LC-MS/MS analysis; format: ADME, cell-free; settings: at 1 µg/mL, read-out: PB (converted)
Procedure, shortened: (§2)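 Equilibrium dialysis at 1 µg/mL final in pooled male ICR mouse serum or human volunteer serum (no anticoagulant). Dialyzed against 50 mM sodium phosphate buffer at 37 °C for 4 h (5% CO2, MWCO 12000–14000). Compound on each side measured by LC-MS/MS; binding % = (Cs−Cb)/Cs×100.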

[5] = Protein binding in ICR mouse serum at 1 ug/ml incubated for 4 hrs by LC-MS/MS analysis; format: ADME, cell-free; settings: at 1 µg/mL, read-out: PB (converted); procedure, shortened: as §2
[6] = system: Klebsiella pneumoniae; assay: In vivo antibacterial activity against Klebsiella pneumonia ATCC BAA-2343 infected in ICR mouse assessed as reduction in bacterial burden in lung at 50 mg/kg, sc administered after 2 hrs of infection and measured after 26 hrs of infection; format: functional; settings: time 24 hrs
Procedure, shortened: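 Female ICR mice (5 weeks) made neutropenic with cyclophosphamide ip, 150 and 100 mg/kg at days −4 and −1. Intranasal inoculation with 1.5–1.9 × 10^6 CFU. Compound in 10w/v% HP-β-CD given sc 2 h post-infection (n = 5). Lung viable counts at 2 h (control) and 26 h; mean log change versus start of therapy.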

[7] = Toxicity in iv dosed ICR mouse assessed as maximum tolerated dose; format: organism-based; settings: in vivo
Procedure, shortened: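 Exploratory MTD study in male ICR mice (n = 2): a single intravenous tail-vein injection at dose levels of up to 200 mg/kg.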

[8] = system: Klebsiella pneumoniae; assay: In vivo antibacterial activity against Klebsiella pneumonia 4102 infected in ICR mouse assessed as mouse survival rate at 25 mg/kg, sc administered once after 1 hr of infection and observed for 7 days relative to control; format: functional; settings: time 7 day
Procedure, shortened: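 Four-week-old male ICR mice given K. pneumoniae 4102 intraperitoneally (3.8–5.5 × 10^6 CFU/mouse) in 0.5 mL suspension with 3w/v% mucin. Compound in 10w/v% HP-β-CD, single subcutaneous dose 1 h post-inoculation (n = 6). Survival followed for 7 days.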

[9] = Cardiotoxicity in iv dosed Hartley guinea pig assessed as increase in QT prolongation measured after 30 mins; format: toxicity, organism-based, Cavia porcellus; settings: in vivo, 0.5 h
Procedure, shortened: (§3)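 Guinea pigs (6–7 weeks) anesthetized with pentobarbital 60 mg/kg ip, then infused iv at 8 mg/kg/h; ventilated at 15 mL/kg, 60/min. Vehicle (11w/v% SBE-β-CD, pH4) or compound infused via jugular vein for 30 min. Carotid arterial pressure and ECG recorded; QT corrected by Bazett. Heart rate, QTc, SBP and DBP expressed as change from baseline.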

[10] = Cardiotoxicity in iv dosed Hartley guinea pig assessed as decrease in heart rate measured after 30 mins; format: toxicity, organism-based, Cavia porcellus; settings: in vivo, 0.5 h; procedure, shortened: as §3
[11] = Cardiotoxicity in iv dosed Hartley guinea pig assessed as decrease in blood pressure measured after 30 mins; format: toxicity, organism-based, Cavia porcellus; settings: in vivo, 0.5 h; procedure, shortened: as §3
[12] = Plasma concentration in Hartley guinea pig at 180 mg/kg, iv measured after 30 mins by LC-MS/MS analysis; format: ADME, organism-based, Cavia porcellus
Procedure, shortened: (§4)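 Anesthetized guinea pigs received a 30-min iv infusion. Blood was taken at the end of infusion and centrifuged, and plasma concentration (C30min) was measured by LC-MS/MS.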

[13] = Free plasma concentration in Hartley guinea pig serum assessed as fraction unbound at 180 mg/kg, iv measured after 30 mins by LC-MS/MS analysis; format: ADME, organism-based, Cavia porcellus; settings: in vivo, 0.5 h
Procedure, shortened: (§5)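 Unbound plasma concentration at end of 30-min iv infusion in anesthetized guinea pigs: LC-MS/MS plasma C30min multiplied by fraction unbound, with plasma fu assumed equal to serum fu (equilibrium dialysis, 500 µg/mL in guinea pig serum).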

[14] = Plasma concentration in Hartley guinea pig at 60 mg/kg, iv measured after 30 mins by LC-MS/MS analysis; format: ADME, organism-based, Cavia porcellus; procedure, shortened: as §4
[15] = Free plasma concentration in Hartley guinea pig serum assessed as fraction unbound at 60 mg/kg, iv measured after 30 mins by LC-MS/MS analysis; format: ADME, organism-based, Cavia porcellus; settings: in vivo, 0.5 h; procedure, shortened: as §5
[16] = Plasma concentration in Hartley guinea pig at 135 mg/kg, iv measured after 30 mins by LC-MS/MS analysis; format: ADME, organism-based, Cavia porcellus; procedure, shortened: as §4
[17] = Free plasma concentration in Hartley guinea pig serum assessed as fraction unbound at 135 mg/kg, iv measured after 30 mins by LC-MS/MS analysis; format: ADME, organism-based, Cavia porcellus; settings: in vivo, 0.5 h; procedure, shortened: as §5
[18] = Cardiotoxicity in Hartley guinea pig assessed as decrease in blood pressure at 150 mg/kg, iv measured after 30 mins; format: toxicity, organism-based, Cavia porcellus; settings: in vivo, 0.5 h; procedure, shortened: as §3
[19] = target: Voltage-gated inwardly rectifying potassium channel KCNH2 (Homo sapiens, UniProt Q12809); assay: Inhibition of human ERG expressed in CHO cells by whole cell Q-patch clamp assay; format: cell-based
[20] = Genotoxicity in mouse lymphoma cell; format: toxicity; settings: lymphoma cell line
[21] = Toxicity in iv dosed cynomolgus monkey assessed as maximum tolerated dose administered for 14 days; format: organism-based, Macaca fascicularis; settings: in vivo, time 14 day
Procedure, shortened: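 Three-year-old female cynomolgus monkeys were dosed intravenously for 14 days as a 30-min infusion via the saphenous vein. MTD was assessed under repeated dosing.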

[22] = Toxicity in iv dosed Sprague-Dawley rat assessed as maximum tolerated dose administered for 4 days; format: organism-based; settings: in vivo, time 4 day
Procedure, shortened: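 Six-week-old male and female Sprague Dawley rats received intravenous bolus doses via the tail vein for 4 days. MTD was assessed under repeated dosing.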

[23] = Plasma concentration in Hartley guinea pig at 150 mg/kg, iv measured after 30 mins by LC-MS/MS analysis; format: ADME, organism-based, Cavia porcellus; procedure, shortened: as §4
[24] = Free plasma concentration in Hartley guinea pig serum assessed as fraction unbound at 150 mg/kg, iv measured after 30 mins by LC-MS/MS analysis; format: ADME, organism-based, Cavia porcellus; settings: in vivo, 0.5 h; procedure, shortened: as §5
[25] = in the assay text read “LCMS assay” for “fluorescamine assay”

Voltage-gated inwardly rectifying potassium channel KCNH2, sequence (Q12809 whole entry): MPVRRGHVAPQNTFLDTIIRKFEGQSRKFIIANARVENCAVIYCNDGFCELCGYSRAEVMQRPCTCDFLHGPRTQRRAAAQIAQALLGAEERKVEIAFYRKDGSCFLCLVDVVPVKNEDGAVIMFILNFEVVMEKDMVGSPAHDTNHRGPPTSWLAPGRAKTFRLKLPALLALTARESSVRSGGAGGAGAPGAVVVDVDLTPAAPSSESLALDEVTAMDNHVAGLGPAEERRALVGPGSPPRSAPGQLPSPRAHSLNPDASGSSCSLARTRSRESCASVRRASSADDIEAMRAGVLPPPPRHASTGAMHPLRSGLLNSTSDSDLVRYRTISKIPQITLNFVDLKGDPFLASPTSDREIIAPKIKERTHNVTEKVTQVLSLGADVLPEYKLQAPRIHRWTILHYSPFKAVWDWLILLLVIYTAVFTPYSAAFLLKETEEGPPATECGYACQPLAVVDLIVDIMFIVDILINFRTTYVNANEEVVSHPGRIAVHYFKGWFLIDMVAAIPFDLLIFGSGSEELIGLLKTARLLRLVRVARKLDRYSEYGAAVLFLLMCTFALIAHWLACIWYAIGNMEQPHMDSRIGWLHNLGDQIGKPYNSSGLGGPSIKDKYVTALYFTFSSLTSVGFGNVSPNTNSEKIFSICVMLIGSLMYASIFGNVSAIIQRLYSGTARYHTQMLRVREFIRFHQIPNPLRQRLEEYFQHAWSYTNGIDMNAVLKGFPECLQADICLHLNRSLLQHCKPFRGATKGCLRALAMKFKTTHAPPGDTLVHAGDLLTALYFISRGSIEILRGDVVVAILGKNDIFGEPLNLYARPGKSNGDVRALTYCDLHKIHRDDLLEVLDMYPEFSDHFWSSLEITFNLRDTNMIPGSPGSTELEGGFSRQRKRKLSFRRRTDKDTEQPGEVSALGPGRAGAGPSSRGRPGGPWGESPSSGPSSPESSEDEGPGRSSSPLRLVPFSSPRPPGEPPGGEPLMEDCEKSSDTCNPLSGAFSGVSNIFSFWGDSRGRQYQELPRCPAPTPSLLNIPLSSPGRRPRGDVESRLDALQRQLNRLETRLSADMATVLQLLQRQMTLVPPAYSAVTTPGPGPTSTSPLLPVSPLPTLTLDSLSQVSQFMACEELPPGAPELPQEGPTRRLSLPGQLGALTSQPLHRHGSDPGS

Compound	MIC [1] [µg/mL]	MIC [2] [µg/mL]	IC50 [3, 25] [nM]	fraction unbound at 4 h, 1 ug/ml [4]	fraction unbound at 4 h, 1 ug/ml [5]	Activity [6] [log10CFU]	MTD [7] [mg/kg]	IC50 [3] [nM]	other results
C[C@H](O)c1nccn1[C@H](CN)c1cc(-c2ccc(C#C[C@@H]3[C@H]4CN(CCCC(=O)O)C[C@@H]34)cc2)on1	4 (≈ 8.17 µM)	16 (≈ 32.7 µM)							
C[C@H](O)c1nccn1Cc1cc(-c2ccc(C#CC34CC(N)(C3)C4)cc2)no1	0.5 (≈ 1.34 µM)	2 (≈ 5.34 µM)	65	0.035	0.069				
C[C@H](O)c1nccn1[C@H](CN)c1cc(-c2ccc(C#CC34CC(N)(C3)C4)cc2)on1	0.5 (≈ 1.24 µM)	2 (≈ 4.96 µM)	279	0.103	0.084	-2.48	100		
COCCN1CCN(c2ccc(C#Cc3cc(Cn4ccnc4[C@H](C)O)no3)cc2)CC1	0.25 (≈ 0.574 µM)	0.5 (≈ 1.15 µM)		0.09	0.083			71	
C[C@H](O)c1nccn1Cc1cc(-c2ccc(C#CC3(N)CC3)cc2)on1	0.5 (≈ 1.44 µM)	1 (≈ 2.87 µM)	46	0.07	0.099				Activity [8]: 67%
C[C@H](O)c1nccn1Cc1cc(C#Cc2ccc(CCCO)cc2)on1	0.5 (≈ 1.42 µM)	2 (≈ 5.69 µM)		< 0.005	< 0.005			31	
C[C@H](O)c1nccn1Cc1cc(-c2ccc(C#C[C@H]3C[C@H](O)C3)cc2)on1	0.12 (≈ 0.33 µM)	0.25 (≈ 0.688 µM)		0.017	0.035			15	Activity [8]: 0%
C[C@H](O)c1nccn1Cc1cc(-c2ccc(C#CC34CC(N)(C3)C4)cc2)on1	0.25 (≈ 0.668 µM)	0.5 (≈ 1.34 µM)	49	0.027	0.034				Activity [8]: 0%
C[C@H](O)c1nccn1Cc1cc(C#Cc2ccc(OC3CN(CCCO)C3)cc2)on1	2 (≈ 4.73 µM)	8 (≈ 18.9 µM)		0.261	0.165			378	
C[C@H](O)c1nccn1Cc1cc(-c2ccc(C#C[C@@H]3[C@H]4CN(C=O)C[C@@H]34)cc2)on1	1 (≈ 2.48 µM)	2 (≈ 4.97 µM)		0.095	0.09	-2.84	100	39	
C[C@H](O)c1nccn1[C@H](CN)c1cc(-c2ccc(C#CC3(N)CC3)cc2)on1	2 (≈ 5.3 µM)	8 (≈ 21.2 µM)	282						
C[C@H](O)c1nccn1Cc1cc(-c2ccc(C#CCCCO)cc2)on1	1 (≈ 2.85 µM)	2 (≈ 5.69 µM)		0.031	0.049			51	
C[C@H](O)c1nccn1[C@H](CN)c1cc(-c2ccc(C#C[C@@H]3[C@H]4CN(C=O)C[C@@H]34)cc2)on1	1 (≈ 2.32 µM)	2 (≈ 4.64 µM)		0.275	0.18	-2.47	≥ 200		Activity [9]: Toxic; Activity [10]: Toxic; Activity [11]: Toxic; concentration at 0.5 h [12]: 233 µg/mL; Cp(f) [13]: 59.4 µg/mL
C[C@H](O)c1nccn1[C@H](CN)c1cc(-c2ccc(C#C[C@H]3C[C@H](O)C3)cc2)on1	0.25 (≈ 0.637 µM)	1 (≈ 2.55 µM)	< 37	0.074	0.07	-1.99	≥ 200		Activity [9]: Toxic; Activity [10]: Toxic; Activity [11]: Toxic; concentration at 0.5 h [14]: 90.7 µg/mL; Cp(f) [15]: 15.6 µg/mL
C[C@H](O)c1nccn1Cc1cc(-c2ccc(C#CC3(N)CC3)cc2)no1	1 (≈ 2.87 µM)	4 (≈ 11.5 µM)	193	0.115	0.15				
C[C@H](O)CN1C[C@@H]2[C@@H](C#Cc3ccc(-c4cc([C@@H](CN)n5ccnc5[C@H](C)O)no4)cc3)[C@@H]2C1	1 (≈ 2.17 µM)	4 (≈ 8.67 µM)		0.212	0.151	-1.19	≥ 200		Activity [9]: Toxic; Activity [10]: Toxic; Activity [11]: Toxic; concentration at 0.5 h [16]: 132 µg/mL; Cp(f) [17]: 36 µg/mL
C[C@H](O)c1nccn1Cc1cc(-c2ccc(C#C[C@@H]3[C@H]4CN(CCCC(=O)O)C[C@@H]34)cc2)on1	2 (≈ 4.34 µM)	4 (≈ 8.69 µM)		0.223	0.241	-1.63	≥ 200	101	Activity [9]: Non-Toxic; Activity [10]: Non-Toxic; Activity [18]: Non-Toxic; IC50 [19]: > 1 mM; Activity [20]: Non-Toxic; MTD at 336 h [21]: > 400 mg/kg; MTD at 96 h [22]: 400 mg/kg; concentration at 0.5 h [23]: 378 µg/mL; Cp(f) [24]: 87.3 µg/mL
COCC(O)CN1C[C@@H]2[C@@H](C#Cc3ccc(-c4cc(Cn5ccnc5[C@H](C)O)on4)cc3)[C@@H]2C1 (mixture of isomers)	0.5	0.5		0.076	0.077			97	Activity [8]: 17%
COCC(O)CN1C[C@@H]2[C@@H](C#Cc3ccc(-c4cc(Cn5ccnc5[C@H](C)O)no4)cc3)[C@@H]2C1 (mixture of isomers)	0.5	0.5		0.065	0.082			71	Activity [8]: 33%
